# Assay results published in PMC11316633 (European journal of medicinal chemistry, 2024).
# What was measured:
# CDK7/Cyclin H/MNAT1 = CDK7/Cyclin H/MNAT1 (Homo sapiens, UniProt P50613); assay: Adapta Eu kinase assay; type: biochemical
# Method in brief: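 CDK7/Cyclin H/MNAT1 complex tested by an outside contract service in Adapta Eu format, with ATP at its Km concentration.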
# CDK7 [1] = biological target: T1, CDK7 (Homo sapiens, UniProt P50613); assay: Immunoblot analysis of CDK7 degradation in Jurkat cells; type: cell-based; details: for CDK7 degradation (in words) / reduction in CDK7 protein: 16 h, Western blot
# Method in brief: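 Jurkat cells received test compound at 0.1 or 1 μM for 16 h, 0.1 μM for 0.5–24 h, or a concentration series for 6 h. Other arms were pretreated 2 h with MG132, MLN-4924, parent CDK7 inhibitor or VHL ligand, or used VHL-knockout Jurkat (6 h). Blots: RIPA lysis, 4–20% SDS-PAGE, nitrocellulose, anti-CDK7 1:1000, β-actin 1:5000, IRDye secondaries. Mean ± SEM of three biological replicates.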
# OVCAR3 cells = assay: CellTiter-Glo proliferation assay, OVCAR3; type: cell-based; details: OVCAR3, 72h
# Method in brief: (§1)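 Cells were grown in RPMI 1640 with 10% heat-inactivated FBS and penicillin/streptomycin at 37 °C and 5% CO2, and tested mycoplasma-negative. They were seeded at 10^4/ml and treated in triplicate. Compounds were dispensed by robot from 10 mM or 1 mM stocks, with DMSO equalised across wells. A non-degrading analogue and the parent inhibitor served as controls. After 72 h, CellTiter-Glo was added for 10–15 min at room temperature and luminescence was read.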
# MAT1 = assay: Western blotting analysis of MAT1 in OVCAR3 and Jurkat cells; type: cell-based; details: Western blot, 6 h
# Method in brief: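 OVCAR3 and Jurkat cells were exposed to test compound for 6 h. RIPA lysates were BCA-equalised, resolved on 4–20% SDS-PAGE, and transferred to nitrocellulose. Blots were probed overnight at 4 °C for MAT1, Cyclin H and CDK7 (each 1:1000) plus β-actin (1:5000), then with IRDye secondaries for 1 h at room temperature, and imaged by infrared scanning.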
# OVCAR3 cells proteome = assay: Multiplexed quantitative mass-spectrometry-based proteomics in OVCAR3 cells; type: cell-based, human; details: OVCAR3, 0.1 μM, 6 h
# Method in brief: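 OVCAR3 cells in triplicate plates adhered 24 h, then received 0.1 μM test compound or DMSO for 6 h. Lysis was in 2% SDS buffer, followed by 5 mM DTT (37 °C, 1 h) and 15 mM iodoacetamide. Lys-C then trypsin (each 1:75) digested the samples. 150 μg per sample was TMT18-labelled, fractionated at pH 8, and quantified by SPS-MS3 on an Orbitrap. Target-decoy SEQUEST search; peptides with TMT sum >200 and isolation specificity >0.7 kept.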
# [2] = Mouse pharmacokinetic study; type: in vivo, mice
# [3] = Tolerability during mouse PK study; type: in vivo; details: mice
# [4] = test system: CDK1, 2, 4, 5, 6, 8 and 9; assay: Western blotting analysis of other CDKs in Jurkat cells; type: cell-based, human; details: 0.1 to 0.5 μM, 6 hours
# Method in brief: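 Jurkat cells were exposed to test compound at 0.1–0.5 μM for 6 h. Lysis was in ice-cold RIPA (pH 7.4) with protease and phosphatase inhibitors, with BCA protein quantitation. Samples were boiled 10 min at 95 °C, run on 4–20% SDS-PAGE, and transferred to nitrocellulose. Primary antibodies were applied overnight at 4 °C, then IRDye secondaries for 1 h at room temperature, with infrared detection.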
# CDK7 [5] = biological target: T1, CDK7; assay: Immunoblot analysis of CDK7 degradation in different cell lines; type: cell-based; details: 6 h
# Method in brief: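 Cell lines grown in RPMI 1640/10% FBS were exposed to test compound for 6 h. Lysis was in ice-cold RIPA (pH 7.4) with protease/phosphatase inhibitors, with BCA-equalised loading. Proteins were run on 4–20% SDS-PAGE and transferred to nitrocellulose. Blots were probed overnight at 4 °C with anti-CDK7 1:1000 and β-actin 1:5000, then with IRDye secondaries for 1 h at room temperature, and scanned by infrared imaging.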
# LONRF2 = assay: Western blot of LONRF2; type: cell-based; details: 0.1 to 5 μM
# Method in brief: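 Immunoblot with anti-LONRF2 1:1000 overnight at 4 °C and β-actin 1:5000 as loading control. RIPA lysates with protease/phosphatase inhibitors were BCA-equalised, run on 4–20% SDS-PAGE, and transferred to nitrocellulose. IRDye secondaries were applied for 1 h at room temperature, followed by infrared scanning.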
# SUDHL5 cells = assay: CellTiter-Glo proliferation assay, SUDHL5; type: cell-based; details: SUDHL5, 72h
# Method in brief: as §1
# A549 cells = assay: CellTiter-Glo proliferation assay, A549; type: cell-based; details: A549, 72h
# Method in brief: as §1
# Jurkat cells = assay: CellTiter-Glo proliferation assay, Jurkat; type: cell-based, human; details: 72h
# Method in brief: as §1
# Molt4 cells = assay: CellTiter-Glo proliferation assay, Molt4; type: cell-based; details: Molt4, 72h
# Method in brief: as §1
# Chain of CDK7/Cyclin H/MNAT1 (P50613 whole entry): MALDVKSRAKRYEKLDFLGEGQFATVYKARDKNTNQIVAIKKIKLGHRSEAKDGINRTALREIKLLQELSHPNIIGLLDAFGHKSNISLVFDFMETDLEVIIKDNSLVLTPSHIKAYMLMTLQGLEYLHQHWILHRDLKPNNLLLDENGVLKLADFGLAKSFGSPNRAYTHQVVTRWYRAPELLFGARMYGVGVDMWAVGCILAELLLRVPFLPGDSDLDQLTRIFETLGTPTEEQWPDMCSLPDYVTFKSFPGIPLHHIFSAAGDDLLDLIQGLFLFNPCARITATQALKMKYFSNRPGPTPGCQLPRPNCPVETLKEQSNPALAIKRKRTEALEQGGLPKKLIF
# Chain of CDK7/Cyclin H/MNAT1 (P51946 whole entry partner): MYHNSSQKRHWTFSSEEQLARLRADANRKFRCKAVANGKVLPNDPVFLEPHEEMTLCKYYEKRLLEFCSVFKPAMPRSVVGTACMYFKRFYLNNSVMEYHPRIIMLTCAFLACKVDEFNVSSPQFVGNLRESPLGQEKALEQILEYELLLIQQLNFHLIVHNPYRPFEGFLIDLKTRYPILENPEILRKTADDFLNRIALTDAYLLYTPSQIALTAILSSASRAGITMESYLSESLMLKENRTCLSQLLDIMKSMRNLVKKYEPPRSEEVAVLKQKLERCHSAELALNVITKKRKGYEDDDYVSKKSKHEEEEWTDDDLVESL
# Chain of CDK7/Cyclin H/MNAT1 (P51948 whole entry partner): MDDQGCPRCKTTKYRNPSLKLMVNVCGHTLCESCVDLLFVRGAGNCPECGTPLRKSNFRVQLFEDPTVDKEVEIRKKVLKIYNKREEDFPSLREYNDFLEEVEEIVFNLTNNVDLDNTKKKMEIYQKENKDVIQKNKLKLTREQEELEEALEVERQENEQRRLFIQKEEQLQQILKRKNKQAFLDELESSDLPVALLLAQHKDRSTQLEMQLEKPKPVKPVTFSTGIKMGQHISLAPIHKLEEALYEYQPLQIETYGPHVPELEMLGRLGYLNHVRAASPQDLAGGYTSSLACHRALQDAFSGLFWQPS
# T1 sequence (P50613 2-346 limits assumed): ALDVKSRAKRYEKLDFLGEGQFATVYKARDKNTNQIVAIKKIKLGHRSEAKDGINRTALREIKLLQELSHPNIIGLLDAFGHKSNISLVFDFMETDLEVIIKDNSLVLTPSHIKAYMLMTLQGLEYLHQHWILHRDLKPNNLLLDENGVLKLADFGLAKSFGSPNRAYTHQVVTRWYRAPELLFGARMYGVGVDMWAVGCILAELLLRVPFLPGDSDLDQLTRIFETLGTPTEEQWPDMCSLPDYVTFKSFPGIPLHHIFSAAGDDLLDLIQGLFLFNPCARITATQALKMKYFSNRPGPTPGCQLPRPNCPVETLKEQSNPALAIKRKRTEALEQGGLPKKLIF
# T1 sequence (P51946 whole entry partner): as the sequence (P51946 whole entry partner) above
# T1 sequence (P51948 whole entry partner): as the sequence (P51948 whole entry partner) above
structure (smiles),measurement,setting,value
"Cc1ncsc1-c1ccc(CNC(=O)C2CC(O)CN2C(=O)C(NC(=O)C2(F)CC2)C(C)(C)C)c(OCCCCCCCCNC(=O)c2ccc(C(=O)Nc3n[nH]c4c3CN(C(=O)N[C@H](CN(C)C)c3ccccc3)C4(C)C)cc2)c1 (stereo partly drawn) [Compound 20, N1-(5-(((S)-2-(dimethylamino)-1-phenylethyl)carbamoyl)-6,6-dimethyl-1,4,5,6-tetrahydropyrrolo[3,4-c]pyrazol-3-yl)-N4-(8-(2-((1-(2-(1-fluorocyclopropane-1-carboxamido)-3,3-dimethylbutanoyl)-4-hydroxypyrrolidine-2-carboxamido)methyl)-5-(4-methylthiazol-5-yl)phenoxy)octyl)terephthalamide]",IC50,CDK7/Cyclin H/MNAT1,12.1 nM
same,CDK7 degradation (in words),"CDK7 [1]; Jurkat cells, 1 μM",moderate reduction of CDK7 protein levels
"Cc1ncsc1-c1ccc([C@H](C)NC(=O)[C@@H]2C[C@@H](O)CN2C(=O)[C@@H](NC(=O)CCCCCc2ccc(C(=O)Nc3n[nH]c4c3CN(C(=O)N[C@H](CN(C)C)c3ccccc3)C4(C)C)cc2)C(C)(C)C)cc1 [Compound 18, N-((S)-2-(dimethylamino)-1-phenylethyl)-3-(4-(6-(((S)-1-((2S,4R)-4-hydroxy-2-(((S)-1-(4-(4-methylthiazol-5-yl)phenyl)ethyl)carbamoyl)pyrrolidin-1-yl)-3,3-dimethyl-1-oxobutan-2-yl)amino)-6-oxohexyl)benzamido)-6,6-dimethyl-4,6-dihydropyrrolo[3,4-c]pyrazole-5(1H)-carboxamide]",IC50,CDK7/Cyclin H/MNAT1,20.3 nM
same,CDK7 degradation (in words),"CDK7 [1]; Jurkat cells, 0.1 μM or 1 μM",slightly decreased degradation activity
"Cc1ncsc1-c1ccc([C@H](C)NC(=O)[C@@H]2C[C@@H](O)CN2C(=O)[C@@H](NC(=O)CCCCCCCNC(=O)c2ccc(C(=O)Nc3n[nH]c4c3CN(C(=O)N[C@H](CN(C)C)c3ccccc3)C4(C)C)cc2)C(C)(C)C)cc1 [Compound 13, N1-(5-(((S)-2-(dimethylamino)-1-phenylethyl)carbamoyl)-6,6-dimethyl-1,4,5,6-tetrahydropyrrolo[3,4-c]pyrazol-3-yl)-N4-(8-(((S)-1-((2S,4R)-4-hydroxy-2-(((S)-1-(4-(4-methylthiazol-5-yl)phenyl)ethyl)carbamoyl)pyrrolidin-1-yl)-3,3-dimethyl-1-oxobutan-2-yl)amino)-8-oxooctyl)terephthalamide]",IC50,CDK7/Cyclin H/MNAT1,7.8 nM
same,reduction in CDK7 protein,"CDK7 [1]; Jurkat cells, 0.1 μM or 1 μM",more than 80%
"Cc1ncsc1-c1ccc([C@H](C)NC(=O)[C@@H]2C[C@@H](O)CN2C(=O)[C@@H](NC(=O)CCCC#Cc2ccc(C(=O)Nc3n[nH]c4c3CN(C(=O)N[C@H](CN(C)C)c3ccccc3)C4(C)C)cc2)C(C)(C)C)cc1 [Compound 17, N-((S)-2-(dimethylamino)-1-phenylethyl)-3-(4-(6-(((S)-1-((2S,4R)-4-hydroxy-2-(((S)-1-(4-(4-methylthiazol-5-yl)phenyl)ethyl)carbamoyl)pyrrolidin-1-yl)-3,3-dimethyl-1-oxobutan-2-yl)amino)-6-oxohex-1-yn-1-yl)benzamido)-6,6-dimethyl-4,6-dihydropyrrolo[3,4-c]pyrazole-5(1H)-carboxamide]",antiproliferative effect (in words),OVCAR3 cells,efficacies comparable to its parental compound YKL-5–167
same,MAT1 protein level,MAT1,dose-dependent downregulation
same,CDK7 abundance (proteomics),OVCAR3 cells proteome,significantly downregulated
same,Cyclin H abundance (proteomics),OVCAR3 cells proteome,significantly downregulated
same,number of significantly changed proteins,"OVCAR3 cells proteome; 6538 proteins identified, 1.75-fold cutoff, p-value < 0.001, vs DMSO",only three significantly changed proteins were identified
same,concentration at 6 h,"[2]; male, CD1, mouse, plasma, ip, 10 mg/kg",1490 nM
same,clearance,"[2]; mice, IV 3 mg/kg and IP 10 mg/kg",low clearance
same,maximum plasma concentration,"[2]; mice, single IP injection, 10 mg/kg",3.39 µM
same,clinical signs,[3]; during the PK study,no clinical signs were observed
same,tolerability,[3]; single dose IV 3 mg/kg or IP 10 mg/kg,well tolerated
same,CDK7 degradation (in words),"CDK7 [1]; Jurkat cells, 0.1 μM or 1 μM",most effective degrader for CDK7
same,reduction in CDK7 protein,"CDK7 [1]; Jurkat cells, 0.1 μM or 1 μM",up to 95%
same,time at which degradation of CDK7 was observable,"CDK7 [1]; Jurkat cells, 0.1 μM, time course up to 24 hours",≤ 0.5 h
same,CDK7 degradation after pretreatment with MG132 or MLN-4924,"CDK7 [1]; Jurkat cells, 2 h pretreatment, then 17 for 6 h",rescued CDK7 degradation
same,hook effect,"CDK7 [1]; Jurkat cells, 6 h, up to 5 μM",no hook effect was observed
same,"CDK7 degradation, concentration dependence","CDK7 [1]; Jurkat cells, different concentrations, 6 h",efficiently induced CDK7 degradation in a dose-dependent manner
same,CDK7 degradation in cells lacking VHL,"CDK7 [1]; VHL-knockout Jurkat cells vs wild-type, 6 h",completely abrogated
same,protein levels of other CDK family members,[4],barely affected the protein levels
same,CDK7 degradation,CDK7 [5]; A549 lung adenocarcinoma cell line,Robust degradation
same,CDK7 degradation,CDK7 [5]; Molt4 T lymphoblast cell line,Robust degradation
same,CDK7 degradation,CDK7 [5]; OVCAR3 ovarian adenocarcinoma cell line,Robust degradation
same,CDK7 degradation,CDK7 [5]; SUDHL5 B-cell lymphoma cell line,Robust degradation
same,LONRF2 degradation,LONRF2,did not observed LONRF2 degradation
"Cc1ncsc1-c1ccc([C@H](C)NC(=O)[C@@H]2C[C@H](O)CN2C(=O)[C@@H](NC(=O)CCCC#Cc2ccc(C(=O)Nc3n[nH]c4c3CN(C(=O)N[C@H](CN(C)C)c3ccccc3)C4(C)C)cc2)C(C)(C)C)cc1 [Compound 17-Neg, N-((S)-2-(dimethylamino)-1-phenylethyl)-3-(4-(6-(((S)-1-((2S,4S)-4-hydroxy-2-(((S)-1-(4-(4-methylthiazol-5-yl)phenyl)ethyl)carbamoyl)pyrrolidin-1-yl)-3,3-dimethyl-1-oxobutan-2-yl)amino)-6-oxohex-1-yn-1-yl)benzamido)-6,6-dimethyl-4,6-dihydropyrrolo[3,4-c]pyrazole-5(1H)-carboxamide]",antiproliferative effect (in words),OVCAR3 cells,much weaker antiproliferative effect
same,IC50,CDK7/Cyclin H/MNAT1,21.1 nM
same,antiproliferative effect (in words),SUDHL5 cells,much weaker antiproliferative effect
same,antiproliferative effect (in words),A549 cells,much weaker antiproliferative effect
same,level of CDK7 protein,"CDK7 [1]; Jurkat cells, 6 h, negative control",fails to reduce the level of CDK7 protein
same,anti-proliferative effect (in words),Jurkat cells,much weaker anti-proliferative effect
same,antiproliferative effect (in words),Molt4 cells,much weaker antiproliferative effect
